Test results as given in ChEMBL document CHEMBL4513216, “Probing the Open Global Health Chemical Diversity Library for Multistage-Active Starting Points for Next-Generation Antimalarials” (ACS Infect Dis, 2020).

Test: Toxicity liver stage against HepG2, at 10uM
Assay type: cell-based
Parameters: test concentration 10 uM, cell line HepG2-A16-CD81EGFP
Conditions: human, HepG2-A16-CD81EGFP cells; read-out: INHIBITION
Method in brief: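 Uninfected HepG2-A16-CD81EGFP cells, 3 × 10^3 per well, 1536-well, plated on prespotted compound at 10 μM final, parasite-free screening media added to match infected plates; puromycin 10 μM positive, DMSO 0.5% negative; run in parallel with 48 h PbLuc assay at 37 °C, 5% CO2; viability by CellTiter-Glo luminescence, normalized to controls.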

Structure (SMILES)	cytotoxicity at 10 µM
Cc1cc(C(F)(F)F)nn1CCCNC(=O)C1CCCO1 (centres undefined)	-6.5%
Cc1nn(C)c(Cl)c1S(=O)(=O)N(C)c1ccc(Cl)cn1	7.92%
O=C(C1CCOCC1)N1CCc2ncc(CN3CCCC3)n2CC1	-76.1%
Cc1noc(C)c1CC(=O)NCC(C(C)C)N1CCOCC1 (centres undefined)	-42.7%
Cc1ccc(NC2CCN(C(=O)c3c(C)noc3C)CC2)nn1	-4.35%
CC(C)[C@@H]1CN(C(=O)CCn2ccccc2=O)C[C@H]1NS(C)(=O)=O	6.2%
CN(C)CC(=O)N1CCCC2(CCN(c3ccccc3)C2=O)C1 (centres undefined)	-1.24%
Cc1ccc(NC2CCN(C(=O)c3ccnc(N(C)C)c3)CC2)nn1	3.97%
CN(Cc1ccc(Cl)s1)C(=O)Nc1ccc(N(C)C)nc1	-1.73%
Cc1cc(C)nc(CNC(=O)C(c2cccnc2)N2CCOCC2)n1 (centres undefined)	-1.43%
CNC(=O)c1cccc(C2CNCCN2C)c1 (centres undefined)	2.91%
c1ccc(Cn2cc(CNc3ncnc4c3CCNCC4)cn2)cc1	1.99%
Cc1nc(CN2CCN(C(=O)c3ccn(C)c(=O)c3)CC2)cs1	1.73%
COc1ccc(OCc2cc(C(=O)N3CCOCC3)n[nH]2)c(Cl)c1	-3.66%
CCc1nc(CN2CCCN(C(=O)c3ccccc3)CC2)cs1	7.41%
COCCOc1ncccc1CNC(=O)N1CCOCC1	-43.8%
Cc1ccc(S(=O)(=O)NCCNc2cc(-n3cccc3)ncn2)c(C)c1	-0.817%
Cc1ccc(C(=O)N2CCC3(CCN3Cc3ccc(F)cc3)C2)cn1 (centres undefined)	-116%
CCN1CCN(C(=O)C2CC(=O)N(c3cnn(C(C)C)c3)C2)CC1 (centres undefined)	5.61%
CC(C)N(Cc1c[nH]nc1-c1ccc2c(c1)OCO2)Cc1nccn1C	-7.8%
Cc1cccc(I)c1C(=O)NCc1ncc[nH]1	0.392%
O=C(c1ccoc1)N1CCOCC2(CCN(C3CCOCC3)C2)C1 (centres undefined)	-6.11%
O=C1[C@@H]2CCN(C3CCOCC3)C[C@@H]2OCCN1Cc1cccnc1	-80%
CNc1cc(C)nc(N2C[C@@H](C(=O)O)[C@H](C3CC3)C2)n1	-0.147%
CCCN(C(=O)c1csnn1)C1CCCN(Cc2ccccc2)C1 (centres undefined)	-4.38%
O[C@@H]1CC(CNCC2CCCC2)(COc2cccnc2)C[C@@H]1O (some centres undefined)	-6.53%
O=C(C1CCOCC1)N1CC[C@H]2C[C@@H](c3ccncn3)O[C@@H]2C1	-0.748%

Structure (SMILES)	cytotoxicity at 10 µM
Cc1nnc([C@@H]2C[C@H]3CN(C(=O)c4sccc4C)C[C@H]3O2)[nH]1	16%
CO[C@H]1CN(S(=O)(=O)c2ccc(F)cc2)C[C@@]12CCCO2	13.2%
O=C(NCCCNc1ccccn1)NCC1CCS(=O)(=O)C1 (centres undefined)	16%
N#Cc1cccc(CN2CC[C@@H]3CO[C@@H](CN4CCCC4)[C@@H]3C2)c1	-0.159%
CC(Cn1cccn1)NC(=O)NCc1ccc(S(N)(=O)=O)cc1 (centres undefined)	3.63%
O=C(c1ccccc1-c1ccccc1)N1CCOC2(CNCCOC2)C1 (centres undefined)	-16.2%
Cc1cnn(CC2CCCN2CC(=O)NCc2ccccn2)c1 (centres undefined)	-5%
CC(C)C(O)CNC(=O)Nc1cccc(-c2nccs2)c1 (centres undefined)	-5.5%
O=C(O)C(c1ccc2c(c1)OCCO2)N1CCSCC1 (centres undefined)	1.38%
COc1ccc(OCc2cc(C(=O)N3CCC(O)CC3)n[nH]2)c(Cl)c1	-1.69%
COc1cc(CCC(=O)NC(C)C(=O)O)ccc1OCC(F)(F)F (centres undefined)	-2.15%
CCn1cc(NC(=O)C2CCN(CCOC(C)C)CC2)cn1	-5.4%
Cc1ccc(N2CC[C@H]3O[C@H](C(=O)NCc4ccco4)CC[C@H]32)nn1	-71.9%
COCCNC(=O)CNC(=O)c1nc(Cc2c(Cl)cccc2Cl)no1	5.64%
O=C(C1CC1)N1C[C@@H](F)[C@@H](OCc2nc3cc(F)ccc3[nH]2)C1	-6.92%
O=S(=O)(c1cccnc1)N1C[C@H]2CC[C@@H](C1)N(Cc1ccccn1)C2	-0.807%
COc1cccc(CN2CCCC3(CCN(C(=O)N4CCCC4)C3)C2)c1 (centres undefined)	-4.34%
Cc1nc(CNC(=O)CC2C(=O)NCCN2CCC(C)C)n[nH]1 (centres undefined)	-4.44%
Cc1c(C(=O)N2CCCC(n3cccn3)C2)nnn1-c1ccccc1 (centres undefined)	-3.45%
COc1cccc(-n2c(C)cc(C(=O)NS(C)(=O)=O)c2C)c1	-6%
CC(C)CC(NC(=O)c1cc(C2CC2)n[nH]1)c1ncnn1C (centres undefined)	4.93%
c1cnc(N2CC3(CCN(CC4CCOC4)CC3)c3ccccc32)nc1 (centres undefined)	-6.78%
Cc1ccc(NC2CCN(C(=O)Cc3ccc(C)s3)CC2)nn1	-3.75%
COCc1cc(CN(C)C(=O)c2c[nH]nc2-c2cccc(F)c2)n[nH]1	0.445%
Cc1cccc2nc(CN3CCCC(Cn4ccnn4)C3)cc(=O)n12 (centres undefined)	3.23%
O=C(NCc1ccco1)[C@@H]1CCO[C@@H]2CCN(CC3CC3)C[C@@H]21	-78.7%
c1ccc(C2CCN(c3cncc(-n4cccn4)n3)CC2)cc1	-15.3%

Structure (SMILES)	cytotoxicity at 10 µM
COc1ccccc1C(NCc1ccc(SC)cc1)c1nccn1C (centres undefined)	-11.6%
Cc1nn(C)c(C)c1-c1ccc(=O)n(C(C)C(=O)NC2CCCCC2)n1 (centres undefined)	1.94%
COCCn1c(C(=O)NC(C(N)=O)C(C)C)cc2ccccc21 (centres undefined)	9.73%
CCc1ccc(C(=O)O)cc1S(=O)(=O)Nc1ccc(=O)n(C)c1	11.7%
CC(=O)c1cccc(OCCCC(=O)N(C)Cc2cnc(C)s2)c1	14.2%
COCCN1CCOCC12CCN(C(=O)Cc1cccs1)CC2	10.8%
CCc1cc(=O)n(CCNC(=O)Nc2ccc(OC(F)(F)F)cc2)cn1	-0.898%
Cc1ccc(C(=O)N2CCCC3(CCCC(=O)N3C)C2)cc1F (centres undefined)	4.12%
CCc1cc(N2CCC(Nc3ccc4nnc(C)n4n3)CC2)ncn1	4.69%
Cc1ccc(N(CCC#N)C(=O)CCc2cscn2)cc1C	6.36%
CC(CC#N)NC(=O)c1cc(Br)c2c(c1)OCCO2 (centres undefined)	5.56%
COCCN(Cc1ccc(F)cc1Cl)C(=O)c1c(C)noc1C	-1.82%
CC(=O)CN1CCC2(CC1)c1ccccc1[C@@H](N1CCSCC1)[C@@H]2O	-27.1%
Cc1ccc(OCCN(C)S(=O)(=O)N2CCOCC2)cc1	0.651%
Fc1ccc(CN2CC[C@H]3O[C@@H](COCC4CCOCC4)CC[C@H]32)cc1	7.64%
Cc1nnn2c1COC(CNC(=O)c1cccn1C)C2 (centres undefined)	6.09%
O=C(COC1CCCC1)N1CC[C@H]2OCC[C@@]2(COCC2CC2)C1	1.52%
Cc1ccc(C(=O)NCCn2nc(-n3cncn3)ccc2=O)c(C)c1	-1.25%
Cc1ccoc1C(=O)N1CCCC(CNS(C)(=O)=O)C1 (centres undefined)	-23.4%
CC(CO)(NCc1noc(Cc2ccccc2)n1)C1CCCCC1 (centres undefined)	-17.2%
Cc1cnn(CCNCc2cc(-c3ccccc3)no2)c1	-3.03%
O=C(N[C@@H]1c2ccccc2C[C@@H]1O)C1CCN(Cc2ccco2)CC1	-0.647%
Cc1cnc(N2CCOC3(CCCN(CC(=O)N(C)C)C3)C2)nc1 (centres undefined)	8.67%
Cc1ccc(NC(=O)[C@H]2C[C@H](C(=O)O)CN(CC3CC3)C2)cn1	0.999%
CC(C)c1ncncc1C(=O)N1CCN(Cc2cscn2)CC1	-5.75%
